In ChEMBL document CHEMBL4368909, “Identification of Dihydrofuro[3,4- d]pyrimidine Derivatives as Novel HIV-1 Non-Nucleoside Reverse Transcriptase Inhibitors with Promising Antiviral Activities and Desirable Physicochemical Properties” (J Med Chem, 2019):
≈ marks a conversion by molar mass, not a printed value.

Columns and labels:
[1] = Aqueous solubility of the compound at pH at 7 by HPLC analysis; assay type: physicochemical; details: buffer, pH 7
In short: (§1)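 Aqueous solubility read by HPLC in buffer at pH 2.0, 7.0 or 7.4.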

Cytochrome P450 1A2 = target: T1, Cytochrome P450 1A2 (Homo sapiens, UniProt P05177); assay: Inhibition of CYP1A2 in human liver microsomes using phenacetin as substrate after 10 mins in presence of NADPH; assay type: ADME
T1 sequence (P05177 whole entry): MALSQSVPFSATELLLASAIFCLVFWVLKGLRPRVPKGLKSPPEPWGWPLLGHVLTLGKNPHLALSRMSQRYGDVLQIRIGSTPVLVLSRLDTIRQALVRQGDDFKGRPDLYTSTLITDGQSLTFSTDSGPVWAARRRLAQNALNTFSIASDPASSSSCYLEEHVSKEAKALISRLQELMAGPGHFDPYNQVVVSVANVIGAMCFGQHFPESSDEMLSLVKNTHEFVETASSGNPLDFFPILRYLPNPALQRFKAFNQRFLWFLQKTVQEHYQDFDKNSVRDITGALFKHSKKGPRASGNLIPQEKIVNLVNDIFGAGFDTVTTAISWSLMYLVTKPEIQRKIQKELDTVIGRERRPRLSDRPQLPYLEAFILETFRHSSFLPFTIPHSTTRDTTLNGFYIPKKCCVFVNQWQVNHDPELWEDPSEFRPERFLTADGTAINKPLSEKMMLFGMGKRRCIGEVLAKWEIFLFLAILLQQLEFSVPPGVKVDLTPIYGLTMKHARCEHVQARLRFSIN

[2] = Aqueous solubility of the compound at pH at 2 by HPLC analysis; assay type: physicochemical; details: buffer, pH 2; in short: as §1
Cytochrome P450 2C9 = Cytochrome P450 2C9 (Homo sapiens, UniProt P11712); assay: Inhibition of CYP2C9 in human liver microsomes using diclofenac as substrate after 10 mins in presence of NADPH; assay type: ADME
Cytochrome P450 2C9, sequence (P11712 whole entry): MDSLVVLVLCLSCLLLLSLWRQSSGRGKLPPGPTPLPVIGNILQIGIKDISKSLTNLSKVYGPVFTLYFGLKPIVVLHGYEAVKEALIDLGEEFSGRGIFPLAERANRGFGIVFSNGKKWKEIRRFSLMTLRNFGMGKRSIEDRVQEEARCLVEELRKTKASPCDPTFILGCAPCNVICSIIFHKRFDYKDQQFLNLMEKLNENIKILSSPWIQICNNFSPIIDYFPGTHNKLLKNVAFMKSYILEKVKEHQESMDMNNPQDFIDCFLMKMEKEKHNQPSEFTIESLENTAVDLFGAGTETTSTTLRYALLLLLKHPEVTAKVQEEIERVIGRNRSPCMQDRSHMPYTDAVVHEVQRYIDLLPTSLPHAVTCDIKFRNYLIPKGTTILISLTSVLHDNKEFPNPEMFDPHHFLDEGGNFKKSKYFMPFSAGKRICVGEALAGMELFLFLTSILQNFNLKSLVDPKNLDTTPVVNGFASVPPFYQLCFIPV

[3] = AUCt in Wistar rat at 2 mg/kg, iv by LC-MS/MS analysis; assay type: ADME, organism-based; details: in vivo
In short: (§2)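 Male/unspecified Wistar rats given one dose, 2 mg/kg intravenously or 20 mg/kg orally; plasma concentration–time profiles followed; PK parameters reported as mean ± SD, n = 5.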

[4] = Acute toxicity in Kunming mouse assessed as mortality at 800 mg/kg, po measured after 2 weeks; assay type: organism-based; details: in vivo, 336 h
In short: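 Kunming mice received a single intragastric dose of 800 mg/kg. Deaths and behaviour were observed over 2 weeks and compared with a control group.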

[5] = tested on: Human immunodeficiency virus 1; assay: Resistance factor, ratio of EC50 for HIV1 harboring reverse transcriptase Y188L mutant to EC50 for wild type HIV1; assay type: functional
In short: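 The resistance factor is the EC50 against the mutant strain divided by the EC50 against wild-type HIV-1. Both were measured in MT-4 cells by MTT read-out of protection from virus-induced cytopathicity.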

[6] = Sub-acute toxicity in Kunming mouse assessed as effect on heart at 50 mg/kg/day, po administered for 2 weeks by hematoxylin and eosin staining-based assay; assay type: organism-based; details: in vivo, 336 h
In short: (§3)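 Mice were dosed orally at 50 mg/kg/day for 2 weeks and observed for behavioural abnormalities during treatment. Organs were then examined by hematoxylin–eosin staining.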

Cytochrome P450 3A4 = Cytochrome P450 3A4 (Homo sapiens, UniProt P08684); assay: Inhibition of CYP3A4 in human liver microsomes using midazolam as substrate after 10 mins in presence of NADPH; assay type: ADME
Cytochrome P450 3A4, sequence (P08684 whole entry): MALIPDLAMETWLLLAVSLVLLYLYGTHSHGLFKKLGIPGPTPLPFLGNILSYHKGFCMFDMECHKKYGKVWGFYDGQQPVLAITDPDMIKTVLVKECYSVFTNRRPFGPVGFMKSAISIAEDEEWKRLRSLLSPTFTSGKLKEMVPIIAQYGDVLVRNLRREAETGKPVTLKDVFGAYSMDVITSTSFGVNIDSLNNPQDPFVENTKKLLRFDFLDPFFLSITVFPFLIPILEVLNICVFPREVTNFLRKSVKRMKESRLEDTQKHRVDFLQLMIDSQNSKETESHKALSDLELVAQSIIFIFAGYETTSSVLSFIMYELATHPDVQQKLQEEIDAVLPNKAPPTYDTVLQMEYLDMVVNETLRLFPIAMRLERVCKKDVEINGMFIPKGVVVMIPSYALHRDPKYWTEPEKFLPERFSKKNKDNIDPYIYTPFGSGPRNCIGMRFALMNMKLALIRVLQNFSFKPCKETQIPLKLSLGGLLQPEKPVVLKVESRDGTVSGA

[7] = AUCt in Wistar rat at 20 mg/kg, po by LC-MS/MS analysis; assay type: ADME, organism-based; details: in vivo; in short: as §2
[8] = Oral bioavailability in Wistar rat at 20 mg/kg by LC-MS/MS analysis; assay type: ADME, organism-based; details: in vivo; in short: as §2
[9] = Protein binding in rat plasma assessed as recovery rate at 2 uM after 5 hrs by LC/MS analysis; assay type: ADME, cell-free
[10] = Sub-acute toxicity in Kunming mouse assessed as effect on liver at 50 mg/kg/day, po administered for 2 weeks by hematoxylin and eosin staining-based assay; assay type: organism-based; details: in vivo, 336 h; in short: as §3

Cc1cc(C#N)cc(C)c1Oc1nc(NC2CCN(Cc3ccc(C(N)=O)cc3)CC2)nc2c1COC2
solubility [1]: 13.3 µg/mL (≈ 26.7 µM)
IC50 (Cytochrome P450 1A2): > 50 µM
solubility [2]: 198 µg/mL (≈ 397 µM)
IC50 (Cytochrome P450 2C9): 46.6 µM
AUC(0-t) [3]: 500 ng·h/mL
Activity [4]: Non-Toxic
Ratio EC50 [5]: 5.3
Activity [6]: Non-Toxic
IC50 (Cytochrome P450 3A4): > 50 µM
AUC(0-t) [7]: 1550 ng·h/mL
F [8]: 30.96%
Drug recovery [9]: 77.9%
Activity [10]: Non-Toxic
